Shown are actives, neighbours in structure and some others; about 4.1% of the full set was active somewhere.
DTT redox prof: compounds producing H2O2 with reducing agent – biochemical, NIH compound library profiling, artefact control for MLSCN library redox annotation, primary screen; activation, % at 10 µM; 200,000 tested, 0.03% active; DTT-dependent redox cycling H2O2, phenol red/HRP absorbance; 100% = 100 µM peroxide control, 0% = buffer; AID 878;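 active = activation of at least 50% relative to the plate's high and low controls in the primary single-dose screen; inactive = activation below 50%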;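 note: compound incubated with DTT at 0.8 mM final as the reducing agent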
Dynein transport: dynein cargo transport inhibition; 220,000 tested, 0.47% active; 3617.4 mouse cells, GR-EGFP nuclear translocation imaging; test concentration mostly 20 µM; stimulated with dexamethasone, 1 µM; hits give low values; AID 1381; z-score, hits read low;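 active = plate z-score of nuclear minus cytoplasmic receptor signal below a set negative limit, without overly bright fluorescence or cell loss, cut at about -3.5 in these data, passing the limit was not always enough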;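 note: z-score of nuclear minus cytoplasmic ring GR-EGFP intensity difference per well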
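Buffer or medium – tet-free medium with charcoal-stripped serum · Signal – automated 10x imaging of fixed Hoechst-stained cells · Also added – dexamethasone agonist, 1.0 µM final, for 30 min · Incubation – induction 48 h, compound 1 h, agonist 30 min · Read-out – GR-EGFP nuclear translocation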
ROMK mod: human ROMK K+ channel modulation, primary screen; B-score at 10 µM; Tet-inducible ROMK, thallium flux fluorescence; actives lie on both sides; 130,000 tested, 2% active; P48048;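 active = signal ratio slope over the read window, or its plate-corrected B-score, at least 3 SD from the plate mean, either direction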;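 note: B-score of the F/F0 ratio slope over 7 to 12 s after thallium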
Cl transport mod: modulates chloride dependent transport by human KCC2 | KCC2 cells, thallium flux FluoZin-2 fluorescence | Q9H2X9 | 190,000 tested, 2.2% active | AID 1456 | B-score of Tl+ flux slope (higher = more flux/activation; lower = inhibition) at 10 µM;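 active = thallium flux slope and its plate-corrected score both differing from the plate sample mean at a set confidence after two filtering rounds, in either direction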;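 note: slope of fluorescence scaled to starting intensity during 10 to 20 s after thallium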
Target sequence (Q9H2X9 whole entry, looked up): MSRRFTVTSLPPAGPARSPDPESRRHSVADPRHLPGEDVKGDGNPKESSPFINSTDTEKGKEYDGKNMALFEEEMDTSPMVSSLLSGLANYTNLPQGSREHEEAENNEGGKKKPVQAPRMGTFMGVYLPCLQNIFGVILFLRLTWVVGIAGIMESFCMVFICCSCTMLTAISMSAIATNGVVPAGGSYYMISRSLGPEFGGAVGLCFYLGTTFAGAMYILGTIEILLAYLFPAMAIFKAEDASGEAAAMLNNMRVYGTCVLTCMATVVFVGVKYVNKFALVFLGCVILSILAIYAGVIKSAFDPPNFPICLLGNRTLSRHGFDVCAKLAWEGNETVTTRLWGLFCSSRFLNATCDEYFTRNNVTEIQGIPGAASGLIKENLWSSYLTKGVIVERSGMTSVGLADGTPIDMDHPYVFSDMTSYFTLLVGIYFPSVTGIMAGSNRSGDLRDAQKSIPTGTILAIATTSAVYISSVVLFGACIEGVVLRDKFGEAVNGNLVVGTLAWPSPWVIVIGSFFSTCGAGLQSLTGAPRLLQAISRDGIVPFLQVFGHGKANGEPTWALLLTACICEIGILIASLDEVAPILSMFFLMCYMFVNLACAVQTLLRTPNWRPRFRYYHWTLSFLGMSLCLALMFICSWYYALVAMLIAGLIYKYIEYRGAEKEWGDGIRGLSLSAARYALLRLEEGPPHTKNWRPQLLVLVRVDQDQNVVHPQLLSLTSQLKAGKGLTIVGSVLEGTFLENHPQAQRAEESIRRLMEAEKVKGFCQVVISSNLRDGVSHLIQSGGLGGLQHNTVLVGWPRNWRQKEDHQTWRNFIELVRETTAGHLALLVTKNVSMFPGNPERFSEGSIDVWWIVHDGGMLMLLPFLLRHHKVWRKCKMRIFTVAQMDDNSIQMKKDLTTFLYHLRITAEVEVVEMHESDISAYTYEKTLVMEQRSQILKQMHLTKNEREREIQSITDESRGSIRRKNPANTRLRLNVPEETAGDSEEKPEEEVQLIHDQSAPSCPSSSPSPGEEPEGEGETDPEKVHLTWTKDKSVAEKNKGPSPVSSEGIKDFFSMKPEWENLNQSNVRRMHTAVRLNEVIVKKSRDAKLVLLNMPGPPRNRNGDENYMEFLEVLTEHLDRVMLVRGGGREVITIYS
Autophagy HCS: autophagy modulation, high-content screen; MEF GFP-LC3 puncta imaging; test concentration mostly 10 µM; calls only at 10 µM (by protocol); 190,000 tested, 0.98% active;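 active = percentage of spot-positive cells more than 3 SD above its plate mean, without a fluorescence outlier flag or 80% toxicity; inconclusive = no clear call, values can overlap the other calls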;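 note: spot-positive cell cutoff set from DMSO-treated cells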
Dynein inh conf: dynein cargo transport inhibition, confirmation | shares compounds with Dynein transport | 3617.4 GR-EGFP nuclear translocation imaging, dexamethasone-induced | calls only at 20 µM | 1,000 tested, 69% active | AID 463116;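 active = inhibition of receptor movement into the nucleus at or above a set limit in both runs, with normal cell brightness and cell count; inconclusive = limit reached in only one run, brightness and count normal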;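 note: dexamethasone at 1 µM final in well for 30 min; nuclear minus cytoplasmic GR-EGFP mean intensity difference in channel 2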
KCC2 sec1: confirmation of human KCC2 transport modulators. shares compounds with Cl transport mod. HEK293-KCC2, thallium flux, FluoZin2 fluorescence; hits give high values. normalised thallium flux (F/F0 slope) at 10 µM. 3,700 tested, 15% active;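 active = thallium flux slope above the same plate's solvent-only control mean plus 3 SD; inconclusive = the two replicate wells disagree; inactive = no significant difference from solvent-only control wells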
KCC2 bumet counter: bumetanide-insensitive thallium flux in KCC2 cells with ouabain, counter-screen; 3,700 tested, 49% active; HEK293-KCC2 + bumetanide/ouabain, thallium flux FluoZin2; hits give high values; normalized thallium flux at 10 µM; shares compounds with Cl transport mod;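 active = thallium entry rate above the same plate's blocked-transporter control wells by more than 3 SD; inconclusive = the two repeat wells disagree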;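 note: raw slope of fluorescence over initial fluorescence between 10 and 20 s after thallium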
KCC2 sec2: KCC2 (human) modulation, second secondary assay | shares compounds with Cl transport mod | HEK293-KCC2, thallium flux FluoZin2 fluorescence; actives lie on both sides; F/F0 rise rate, 10–20 s post-thallium | normalized thallium flux at 10 µM | 3,700 tested, 23% active | AID 1715;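 active = thallium flux slope more than 3 SD above or below the plate's solvent-only control mean, mostly below; inconclusive = the two repeat wells disagreed; inactive = no significant shift from solvent-only controls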;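 note: raw slope with 0.1% DMSO as baseline and bumetanide as block control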
HEK293 Tl flux: counter-screen for KCC2 modulators: effect in parental HEK293 cells; AID 1716; shares compounds with Cl transport mod; thallium flux rate (normalised fluorescence) at 10 µM; 3,700 tested, 46% active; thallium flux FluoZin2, ouabain; baseline-ratio fluorescence slope, 10–20 s after thallium;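 active = thallium flux rate significantly above the same plate's solvent-only control wells, beyond their mean plus 3 SD; inconclusive = the two replicate wells gave conflicting results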
KCC2 ouabain: confirmation of human KCC2 modulators with ouabain; raw Tl+ flux slope (below DMSO = inhibition, above = activation) at 10 µM; HEK293-KCC2, thallium flux FluoZin2 fluorescence; bidirectional: low = inhibitor, high = activator; shares compounds with Cl transport mod; 3,700 tested, 48% active;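 active = thallium flux slope beyond 3 SD from same-plate DMSO control mean in most replicates, usually higher, sometimes lower; inconclusive = repeat tests gave conflicting results; inactive = no significant difference from controls in most replicates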;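 note: slope of initial-normalized fluorescence between seconds 10 and 20 after thallium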
HEK293 Tl flux2: counter-screen for KCC2 modulators: effect in parental HEK293 cells; shares compounds with Cl transport mod; thallium flux FluoZin-2 fluorescence slope; thallium flux slope at 10 µM; 3,700 tested, 33% active; AID 1718;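 active = thallium flux slope above the same plate's solvent-control mean plus 3 SD in both duplicate wells; inconclusive = duplicate wells that disagreed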;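 note: run without ouabain in cells lacking the KCC2 cotransporter; slope of fluorescence scaled to its starting value between 10 and 20 s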
ROMK retest: retested hit modulating human ROMK potassium channel; normalized thallium flux (F/F0 slope) at 10 µM; shares compounds with ROMK mod; 3,000 tested, 54% active; ROMK thallium flux, fluorescence ratio; hits give low values;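 active = Flux at 10 µM at least 3 SD below or above vehicle control mean in one or both replicates; inconclusive = no clear call, values can overlap the other calls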
Active calls of the source: *; i = inactive; ? = inconclusive; · = not tested or not shown; + = active, no number.

SMILES	DTT redox prof	Dynein transport	ROMK mod	Cl transport mod	Autophagy HCS	Dynein inh conf	ROMK retest	others
CCN(CC)S(=O)(=O)c1cccc(NC(=O)CN(C)Cc2cccc(OC)c2)c1	·	-0.306	·	·	·	·	·
CC(C)C(c1nnnn1C(C)(C)C)N1CCC(Cc2ccccc2)CC1 (stereo unspecified)	0.9	0.062	-1.46	0.0318	i	·	·
COc1cc(/C=C/[N+](=O)[O-])ccc1OCc1cccc(C(=O)O)c1	-0.8	-3.65*	-6.02*	-2.83	i	+	0.0369*
CN=c1scc(-c2cccs2)n1/N=C/c1ccc(O)c(O)c1O	2.1	-3.64*	·	-2.24	i	?	·
Cc1sc(NC(=O)CCl)c(C(=O)c2ccccc2)c1C	1.1	-3.75*	·	·	i	+	·
CCc1cccc(CC)c1NC(=S)NCCc1c(C)[nH]c2ccccc12	1.8	-0.48	-0.731	-3.75*	i	·	·	KCC2 sec1=0.00847;KCC2 bumet counter=?;KCC2 sec2=0.033;HEK293 Tl flux=?;KCC2 ouabain=0.0209;HEK293 Tl flux2=0.00999
CCOC(=O)C(=Cc1ccc(F)cc1)C(=O)OCC	2.9	-5.21*	·	0.845	i	+	·
CC1CCCCC1NC(=O)C(Cc1ccccc1)NS(=O)(=O)c1cccs1 (stereo unspecified)	0.1	0.126	-0.521	·	i	·	·
Cc1cc(Cl)n2c(nc3ccccc32)c1C#N	1.5	-5.22*	-4.97*	-1.83	i	+	0.0357*
CS(=O)(=O)c1nc(-c2ccc(F)cc2)cc(C(F)(F)F)n1	0.9	-3.86	-2.55*	-0.844	i	i	0.0583*
COc1cc(/C=N\n2cnnc2)ccc1OCC(=O)Nc1ccc(C)cc1	2.3	0.81	·	0.618	i	·	0.0761
Cc1c(/C=C/C(=O)c2ccc(Cl)s2)cnn1C	1.6	-1.84	·	-0.364	i	·	·
O=C(CN(c1cccc(C(F)(F)F)c1)S(=O)(=O)c1ccc(Cl)c([N+](=O)[O-])c1)NCc1ccccc1Cl	2.0	-3.69*	-0.0957	-0.043	i	i	·
COC(=O)C(=C/C(C)=C/c1cccnc1)C(=O)OC	-0.6	-5.94*	-1.46	0.402	i	+	·
Cc1ccc(-n2c(SCC(=O)Nc3cccc(S(=O)(=O)NC4=NCCCCC4)c3)nc3ccccc3c2=O)cc1	0.9	0.205	·	0.308	i	·	·
N#CC(C#N)=C(Nc1ccc(F)cc1)SCc1cccc(F)c1	-0.5	0.877	-0.369	-5.05*	i	·	·	KCC2 sec1=0.00497;KCC2 bumet counter=?;KCC2 sec2=0.0247*;HEK293 Tl flux=?;KCC2 ouabain=0.014*;HEK293 Tl flux2=0.00905*
CCCNC(=O)Cn1sc2nc(C)cc(C)c2c1=O	·	-4.78*	·	-0.608	·	i	·
COC(=O)c1cnn(-c2nc(OC)cc(OC)n2)c1C	-0.5	-0.0659	·	0.963	i	·	·
CC(=O)C(Cl)C(=O)Nc1ccccc1 (stereo unspecified)	0.3	-4.19*	-5.38*	1.49	i	i	0.046*
Cc1c(C(N)=O)c(-c2ccccc2)nn1-c1ccccc1	-0.6	0.399	·	1.2	i	·	·
Cc1cc(NC(=O)c2noc3c2CCCCC3)no1	-0.2	-0.64	·	-0.0357	i	·	·
Cc1cc(C)c2c(=O)n(CC(=O)N3CCC(N4CCCCC4)CC3)sc2n1	-3.0	-4.17*	·	0.201	i	i	·
CCOC(=O)c1c(C)n(C)c2cc(Br)c(OC)cc12	-0.3	0.825	-0.84	-0.047	i	·	·
CCCCc1cc(O)c(CCCC)c(O)c1	0.4	-3.93*	-0.647	-0.109	i	+	·
COC(=O)c1c(NC(=O)CC2Nc3cc(C)c(C)cc3NC2=O)sc(C)c1C (stereo unspecified)	0.7	-0.657	·	0.585	i	·	·
SMILES	DTT redox prof	Dynein transport	ROMK mod	Cl transport mod	Autophagy HCS	Dynein inh conf	ROMK retest	others
CCCCN(C)C1=CC2=CC(=C(C#N)C#N)CCC2CC1 (stereo unspecified)	-0.5	-8.14*	·	i	?	+	·
CCOc1cc(/C=C\[N+](=O)[O-])ccc1OCC(=O)N1CCOCC1	-0.5	-5.67*	-5.62*	1.67	i	+	0.0565*
Cc1cc(C(=O)CN2CCCC(C)C2)c(C)n1-c1ccc(F)cc1 (stereo unspecified)	0.3	-0.857	·	-0.129	i	·	·
CCN(CC)c1ccc(/C=C2/SC(=O)N(C(C)C)C2=O)o1	-0.6	-4.02	·	i	?	+	·
O=C(CN(c1cccc(C(F)(F)F)c1)S(=O)(=O)c1ccc(Cl)c([N+](=O)[O-])c1)NCc1ccccc1	-0.4	-5.54*	·	0.548	i	+	·
COc1ccc(CCNc2oc(COc3ccccc3)nc2C#N)cc1	-0.6	0.718	-0.0243	·	i	·	·	KCC2 sec1=0.0079;KCC2 bumet counter=0.00471;KCC2 sec2=0.0356;HEK293 Tl flux=?;KCC2 ouabain=?;HEK293 Tl flux2=0.0108
O=[N+]([O-])c1cc(CN2CCC(O)CC2)ccc1Cl	-1.4	-0.142	-0.00261	0.279	i	·	·
Cc1ccc(-c2nc(C=Nc3ccc(O)cc3)c(O)o2)cc1	-0.6	-0.589	0.117	0.826	i	·	·
COc1ccccc1N1CCN(C(=O)CSc2nnc3c4ccccc4nc(Cc4ccccc4)n23)CC1	0.5	1.36	·	-0.883	i	·	0.0817
Cc1cc(C)n(-c2nc(NCCN(C)C)c3c4c(sc3n2)CCCC4)n1	·	-4.58*	·	1.01	·	i	?
CCC(C)(C)c1ccc(OCCCC[n+]2cccc(C)c2C)c(C(C)(C)CC)c1	·	-5.23*	·	·	·	i	0.0369*

Compound activity: PubChem BioAssay, several laboratories
